Laboratory results taken from paper PMC9524259 (Journal of medicinal chemistry, 2022).
Entries after “also recorded” stand apart in the source; their conditions may differ.

Key:
MDA-MB-231 cells [1] = assay: Antiproliferative MTT assay, MDA-MB-231; format: cell-based; conditions: for IC50: read-out: MDA-MB-231 IC50, 72 h with drug, MTT assay
A549 cells [2] = assay: Antiproliferative MTT assay, A549; format: cell-based; conditions: for IC50: read-out: A549 IC50, 72 h with drug, MTT assay
MDA-MB-231 spheroids = assay: Live-dead cell assay, MDA-MB-231 spheroids; format: cell-based; conditions: day 15, IC50 and half IC50 concentrations
Procedure, shortened: (§1)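 Spheroids from the growth study were stained after day 15 with calcein AM (live) and EthD-III (dead). Incubation was 30 min in the dark at room temperature, followed by fluorescence imaging at 4X. Live and dead signal were quantified; mean ± SD, n = 4.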

MDA-MB-231 cells [3] = assay: Western blot of TSP levels, MDA-MB-231; format: cell-based; conditions: 48 h; for p53 levels: mutant p53
Procedure, shortened: (§2)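 Cells in 10 cm dishes were treated 48 h with varying concentrations of test compound (0.5% DMSO final) or DMSO alone. HuH6 and MDA-MB-231 were grown in DMEM/10% FBS; A549 in RPMI 1640. Harvested cells were lysed in RIPA with protease/phosphatase inhibitors, on ice for 60 min. Equal protein (15 μg) was run under reducing conditions and blotted to PVDF. Probes were p53, phospho-p53 S6 and S15, Rb, gankyrin, and cyclophilin.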

gankyrin [4] = molecular target: T1, gankyrin (Homo sapiens, UniProt O75832); assay: Circular dichroism spectra and thermal denaturation; format: binding; conditions: for CD spectra: α-helical (secondary structure) content of gankyrin: 100 nM to 1.5 μM compound, minima at 208 and 222 nm; for thermal denaturation of gankyrin monitored at 217 nm: 1.5 μM compound, 5 – 90 °C; for gankyrin precipitation in CD sample (visual examination): in presence of compound
T1 sequence (O75832 1-226): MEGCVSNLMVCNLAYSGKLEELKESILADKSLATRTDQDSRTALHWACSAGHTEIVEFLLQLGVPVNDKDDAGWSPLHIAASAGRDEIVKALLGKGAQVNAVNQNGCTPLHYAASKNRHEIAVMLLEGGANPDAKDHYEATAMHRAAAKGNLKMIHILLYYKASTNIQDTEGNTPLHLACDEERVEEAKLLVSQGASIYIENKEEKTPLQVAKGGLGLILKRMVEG
Procedure, shortened: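 Gankyrin, His6-tagged, was expressed in LB cultures with 1 mM IPTG induction at 25 °C for ~5 h. It was purified by Ni-IMAC, the tag cut with TEV, then dialysed and re-passed over Ni-IMAC. CD was run in 1x PBS, 0.5% DMSO, pH 7.4, in a 1 mm cuvette, with test compound at 100 nM–1.5 μM. Spectra covered 190–260 nm with six accumulations. Thermal melts were read at 217 nm, 5–90 °C, 1 °C/min.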

gankyrin [5] = molecular target: T1, gankyrin; assay: Protein thermal shift; format: binding; conditions: Table S1
MDA-MB-231 cells [6] = assay: Clonogenic assay, MDA-MB-231; format: cell-based; conditions: 48 h treatment then 7 days fresh media
Procedure, shortened: (§3)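 Cells were seeded at 125 cells/mL in 6-well plates and left overnight to attach. Test compound was applied at two concentrations for 48 h at 37 °C, then removed. Fresh medium followed, changed every alternate day, for 7 days. Cells were washed in PBS, fixed in 4% paraformaldehyde and stained with 0.2% crystal violet for 1 h. Colonies of >50 cells were counted, and % growth was calculated relative to control; mean ± SD, n = 3.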

A549 spheroids = assay: Live-dead cell assay, A549 spheroids; format: cell-based; conditions: day 15, both concentrations
Procedure, shortened: as §1

A549 cells [7] = assay: Cell cycle analysis, A549; format: cell-based; conditions: 0.3 μM, 72 h
A549 cells [8] = assay: Clonogenic assay, A549; format: cell-based; conditions: 0.15 μM, 48 h treatment then 7 days fresh media
Procedure, shortened: as §3

A549 cells [9] = assay: Western blot of TSP levels, A549; format: cell-based; conditions: 48 h
Procedure, shortened: as §2

gankyrin in A549 cells = molecular target: T2, gankyrin in A549 cells (Homo sapiens, UniProt O75832); assay: Cellular thermal shift assay; format: cell-based; conditions: 0.3 μM, 48 h
T2 sequence (O75832 1-226): T1 sequence (O75832 1-226)

[10] = molecular target: T3, gankyrin in MDA-MB-231 cells (Homo sapiens, UniProt O75832); assay: Cellular thermal shift assay; format: cell-based; conditions: 2 μM, 48 h
T3 sequence (O75832 1-226): T1 sequence (O75832 1-226)
Procedure, shortened: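 Intact MDA-MB-231 cells were treated 48 h with 2 μM test compound (0.5% DMSO final) or DMSO. Cells were split into aliquots and heated separately at 50, 53, 56, 59, 62 and 65 °C. Lysis was in RIPA on ice for 60 min, then lysates were cleared at 15,000 rpm, 15 min, 4 °C. Equal protein was immunoblotted for gankyrin with actin as reference, and melt curves were built; mean ± SD, n = 3.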

HuH6 cells = assay: Western blot of TSP levels, HuH6; format: cell-based, human; conditions: 48 h (Figure S1)
Procedure, shortened: as §2

MDA-MB-231 cells [11] = assay: Cell cycle analysis, MDA-MB-231; format: cell-based; conditions: 2 μM, 72 h
Procedure, shortened: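 MDA-MB-231 cells in 10 cm dishes were exposed to 2 μM test compound (0.1% DMSO final) or DMSO alone for 72 h. Harvested cells were normalized, fixed in 70% ethanol at −20 °C overnight, pelleted and stained with a PI kit for 40 min at 37 °C. Analysis was by flow and imaging cytometry; mean ± SD, n = 3.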

COC(=O)c1ccc(-n2cc(CCCC(=O)Nc3ccc(C)cc3)nn2)cc1 [Compound 20, Methyl p-{4-[3-(N-p-tolylcarbamoyl)propyl]-1H-1,2,3-triazol-1-yl}benzoate]
improvement in antiproliferative activity against MDA-MB-231 as compared to cjoc42 (MDA-MB-231 cells [1]): 8–10 fold

COC(=O)c1ccc(-n2cc(CCCC(=S)Nc3ccc(C)cc3)nn2)cc1 [Compound 21, Methyl p-{4-[3-(p-tolylcarbamthioyl)propyl]-1H-1,2,3-triazol-1-yl}benzoate]
improvement in antiproliferative activity against A549 as compared to cjoc42 (A549 cells [2]): ~10 fold
improvement in antiproliferative activity against MDA-MB-231 as compared to cjoc42 (MDA-MB-231 cells [1]): 8–10 fold

COC(=O)c1ccc(-n2cc(CCCNC(=O)Nc3ccc(C)cc3)nn2)cc1 [Compound 26, Methyl p-(4-{3-[3-(p-tolyl)ureido]propyl}−1H-1,2,3-triazol-1-yl)benzoate]
improvement in antiproliferative activity against MDA-MB-231 as compared to cjoc42 (MDA-MB-231 cells [1]): 8–10 fold

COC(=O)c1ccc(-n2cc(CCCOc3ccc(C)cc3)nn2)cc1 [Compound 33, Methyl p-{4-[3-(p-tolyloxy)propyl]-1H-1,2,3-triazol-1-yl}benzoate]
improvement in antiproliferative activity against MDA-MB-231 as compared to cjoc42 (MDA-MB-231 cells [1]): 8–10 fold

Cc1ccc(NC(=O)CCCn2cc(-c3ccc(C(F)(F)F)cc3)nn2)cc1 [Compound 51b, N-p-Tolyl4-{4-[p-(trifluoromethyl)phenyl]-1H-1,2,3-triazol-1-yl}butyramide]
green fluorescence intensity (live cells) (MDA-MB-231 spheroids): decrease in green intensity (live cells)
red fluorescence intensity (dead cells) (MDA-MB-231 spheroids): increase in red fluorescence intensity (dead cells)
Rb levels (MDA-MB-231 cells [3]): increase in Rb levels
gankyrin levels (MDA-MB-231 cells [3]): remained relatively unchanged
p53 levels (MDA-MB-231 cells [3]): relatively unchanged levels of p53
CD spectra: α-helical (secondary structure) content of gankyrin (gankyrin [4]): enhancement in the 222 nm spectral minimum; also recorded: signal enhancement
thermal denaturation of gankyrin monitored at 217 nm (gankyrin [4]): complete denaturation across the entire measured temperature range
gankyrin binding by protein thermal shift (gankyrin [5]): effectively bind gankyrin
% colony growth (MDA-MB-231 cells [6]; 2.30 μM): 60.3%

COC(=O)c1ccc(-c2cn(CCCC(=O)Nc3ccc(-c4ccccc4)cc3)nn2)cc1 [Compound 51c, Methyl p-{1-[3-(N-4-biphenylylcarbamoyl)propyl]-1H-1,2,3-triazol-4-yl}benzoate]
green intensity (live cells) (A549 spheroids): dose-dependent decrease in green intensity
red intensity (dead cells) (A549 spheroids): increase in red intensity
cell population in the S and G2/M phases (A549 cells [7]): significantly decreasing the cell population in the S and G2/M phases
cells in the G0/G1 phase (A549 cells [7]): significant increase in the number of cells in the G0/G1 phase
% colony growth (A549 cells [8]): 61.9%
Rb levels (A549 cells [9]): increased Rb levels
gankyrin levels (A549 cells [9]): remained relatively unchanged
p53 levels (A549 cells [9]): relatively unchanged p53 levels
phosphorylated p53 (Ser6) levels (A549 cells [9]): increase the expression levels of phosphorylated p53 (Ser6)
phosphorylated p53 (Ser15) levels (A549 cells [9]): also increased phosphorylated p53 (Ser15) expression levels
gankyrin thermal stability (CETSA) (gankyrin in A549 cells): significant ability to decrease gankyrin thermal stability
CD spectra: α-helical (secondary structure) content of gankyrin (gankyrin [4]): weakening of secondary structure content in gankyrin
thermal denaturation of gankyrin monitored at 217 nm (gankyrin [4]): complete denaturation across the entire measured temperature range
gankyrin precipitation in CD sample (visual examination) (gankyrin [4]): only showed marginal precipitation
gankyrin binding by protein thermal shift (gankyrin [5]): effectively bind gankyrin

O=C(CCCn1cc(-c2ccc(C(F)(F)F)cc2)nn1)Nc1ccc(-c2ccccc2)cc1 [Compound 51d, N-4-Biphenylyl4-{4-[p-(trifluoromethyl)phenyl]-1H-1,2,3-triazol-1-yl}butyramide]
green fluorescence intensity (live cells) (MDA-MB-231 spheroids): significant decrease in green fluorescence intensity (live cells)
red fluorescence intensity (dead cells) (MDA-MB-231 spheroids): significant increase in red fluorescence intensity (dead cells)
gankyrin thermal stability (CETSA) [10]: significantly decreased
Rb levels (MDA-MB-231 cells [3]): increase in Rb levels
gankyrin levels (MDA-MB-231 cells [3]): remained relatively unchanged
p53 levels (MDA-MB-231 cells [3]): relatively unchanged levels of p53
p53 and Rb levels (HuH6 cells): increased levels of both p53 and Rb
CD spectra: α-helical (secondary structure) content of gankyrin (gankyrin [4]): weakening of secondary structure content in gankyrin
thermal denaturation of gankyrin monitored at 217 nm (gankyrin [4]): maintained gankyrin’s expected two-state transition but unfolded at an accelerated rate
gankyrin precipitation in CD sample (visual examination) (gankyrin [4]): only showed marginal precipitation
cell population in the G2/M phase (MDA-MB-231 cells [11]): decrease in the cell population in the G2/M phase
cell population in the S phase (MDA-MB-231 cells [11]): relatively unchanged
cells in the G0/G1 phase (MDA-MB-231 cells [11]): significant increase in the number of cells in the G0/G1 phase
gankyrin binding by protein thermal shift (gankyrin [5]): effectively bind gankyrin
% colony growth (MDA-MB-231 cells [6]; 1.0 μM): 72.4%

Methyl p-{4-[3-(p-toluoxy)propyl]-1H-1,2,3-triazol-1-yl}benzoate [Compound 25]
IC50 (A549 cells [2]): > 100 µM
IC50 (MDA-MB-231 cells [1]): > 100 µM

Methyl p-{4-[3-(p-tolylcarbamthioyl)propyl]-1H-1,2,3-triazol-1-yl}benzoate [Compound 24]
IC50 (A549 cells [2]): > 100 µM
IC50 (MDA-MB-231 cells [1]): 82.4 µM
